Usually bioavailability stands for the share of a dose that reaches the circulation, judged against a reference dose that is usually intravenous. Broadly, the microsomal CLint is the capacity of the preparation to metabolise the compound, expressed as a volume cleared per time. A higher microsomal CLint goes with faster metabolism. A word on the clearance: it is the rate of elimination divided by the concentration. A lower clearance goes with a low capacity for elimination. Usually Ki stands for a measure of affinity in units of concentration, obtained from inhibition or displacement.

Where only a bound is given, the exact number is not on record here.

The nature of data set [1]: Oral bioavailability in Wistar rat at 10 mg/kg. The conditions noted are these: in vivo. The data set is classed as ADME, organism-based. In outline:
(§1)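 Male Wistar rats dosed 1 mg/kg iv or 10 mg/kg po; vehicle 5% DMA / 95% saline. Plasma pharmacokinetic parameters derived and given as mean with SD.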

A short description of data set [2]: Permeability from apical to basolateral side of the human Caco-2 membrane. The class given is ADME, cell-based. The conditions noted are these: read-out: permeability.
Data set [3] is described as follows: Intrinsic clearance in human liver microsome measured per mg of protein. To be noted: liver microsomes. The data set is classed as ADME. (Liver microsomes are vesicles of endoplasmic reticulum, rich in cytochrome P450 enzymes.)
Data set [4] can be described thus: Clearance in Wistar rat at 1 mg/kg, iv. The class given is ADME, organism-based. Details: dose 1 mg/kg, route intravenous. The conditions noted are these: in vivo. In outline:
as §1

Data set [5] has as its system Hepatocyte. Description: Intrinsic clearance in rat hepatocytes. The data set is classed as ADME, cell-based, Liver.
Data set [6] can be described thus: Permeability from basolateral to apical side of the human Caco-2 membrane. The conditions noted are these: read-out: permeability. The class given is ADME, cell-based. On the technique in general: Passage across Caco-2 layers is used to estimate intestinal permeability.
The nature of data set [7]: Elimination half life in Wistar rat at 1 mg/kg, iv. More on the design: dose 1 mg/kg, route intravenous. To be noted: in vivo, read-out: beta t1/2 (converted). The class given is ADME, organism-based. In outline: as §1
For data set [8], the system named is Hepatocyte. Description: Intrinsic clearance in human hepatocytes. The data set is classed as ADME, cell-based, Liver.
The nature of data set [9]: Intrinsic clearance in rat liver microsome measured per mg of protein. The class given is ADME. The conditions noted are these: liver microsomes.
The species named for another data set is Homo sapiens. Description: Plasma protein binding in human. The conditions noted are these: read-out: PPB (converted).
The nature of data set [10]: Plasma protein binding in rat. The conditions noted are these: read-out: PPB (converted).
Data set [11] addresses Voltage-gated inwardly rectifying potassium channel KCNH2 (Homo sapiens, UniProt Q12809). Description: Displacement of [3H]dofetolide from human ERG channel in HEK293 cells. The data set is classed as cell-based. In outline:
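Affinity for cardiac K+ channel determined by displacement of tritiated dofetolide in membrane homogenate from HEK-293 cells expressing hERG channel; reported as pKi.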
Background: Displacement assays read how much labelled ligand stays bound in the presence of the test substance.

Data set [12] in a line: Volume of distribution at steady state in Wistar rat at 1 mg/kg, iv. The data set is classed as ADME, organism-based. Details: dose 1 mg/kg, route intravenous. The conditions noted are these: in vivo, read-out: Vdss. The method in brief: as §1
Data set [13] has as its target 5-hydroxytryptamine receptor 6 (Homo sapiens, UniProt P50406). Description: Displacement of [3H]LSD from human 5HT6 receptor expressed in CHO cells.

Chain of 5-hydroxytryptamine receptor 6 (P50406 whole entry): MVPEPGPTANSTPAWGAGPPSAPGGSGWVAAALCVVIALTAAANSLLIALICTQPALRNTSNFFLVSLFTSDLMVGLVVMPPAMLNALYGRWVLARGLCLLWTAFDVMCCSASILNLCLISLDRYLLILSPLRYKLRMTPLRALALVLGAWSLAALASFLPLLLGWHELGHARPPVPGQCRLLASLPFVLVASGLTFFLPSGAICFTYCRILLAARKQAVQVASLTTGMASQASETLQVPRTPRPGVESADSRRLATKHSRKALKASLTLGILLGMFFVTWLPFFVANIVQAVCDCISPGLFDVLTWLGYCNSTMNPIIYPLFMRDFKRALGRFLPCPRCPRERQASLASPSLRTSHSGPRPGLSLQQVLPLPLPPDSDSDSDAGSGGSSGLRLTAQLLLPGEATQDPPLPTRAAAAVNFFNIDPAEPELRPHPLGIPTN
Chain of Voltage-gated inwardly rectifying potassium channel KCNH2 (Q12809 whole entry): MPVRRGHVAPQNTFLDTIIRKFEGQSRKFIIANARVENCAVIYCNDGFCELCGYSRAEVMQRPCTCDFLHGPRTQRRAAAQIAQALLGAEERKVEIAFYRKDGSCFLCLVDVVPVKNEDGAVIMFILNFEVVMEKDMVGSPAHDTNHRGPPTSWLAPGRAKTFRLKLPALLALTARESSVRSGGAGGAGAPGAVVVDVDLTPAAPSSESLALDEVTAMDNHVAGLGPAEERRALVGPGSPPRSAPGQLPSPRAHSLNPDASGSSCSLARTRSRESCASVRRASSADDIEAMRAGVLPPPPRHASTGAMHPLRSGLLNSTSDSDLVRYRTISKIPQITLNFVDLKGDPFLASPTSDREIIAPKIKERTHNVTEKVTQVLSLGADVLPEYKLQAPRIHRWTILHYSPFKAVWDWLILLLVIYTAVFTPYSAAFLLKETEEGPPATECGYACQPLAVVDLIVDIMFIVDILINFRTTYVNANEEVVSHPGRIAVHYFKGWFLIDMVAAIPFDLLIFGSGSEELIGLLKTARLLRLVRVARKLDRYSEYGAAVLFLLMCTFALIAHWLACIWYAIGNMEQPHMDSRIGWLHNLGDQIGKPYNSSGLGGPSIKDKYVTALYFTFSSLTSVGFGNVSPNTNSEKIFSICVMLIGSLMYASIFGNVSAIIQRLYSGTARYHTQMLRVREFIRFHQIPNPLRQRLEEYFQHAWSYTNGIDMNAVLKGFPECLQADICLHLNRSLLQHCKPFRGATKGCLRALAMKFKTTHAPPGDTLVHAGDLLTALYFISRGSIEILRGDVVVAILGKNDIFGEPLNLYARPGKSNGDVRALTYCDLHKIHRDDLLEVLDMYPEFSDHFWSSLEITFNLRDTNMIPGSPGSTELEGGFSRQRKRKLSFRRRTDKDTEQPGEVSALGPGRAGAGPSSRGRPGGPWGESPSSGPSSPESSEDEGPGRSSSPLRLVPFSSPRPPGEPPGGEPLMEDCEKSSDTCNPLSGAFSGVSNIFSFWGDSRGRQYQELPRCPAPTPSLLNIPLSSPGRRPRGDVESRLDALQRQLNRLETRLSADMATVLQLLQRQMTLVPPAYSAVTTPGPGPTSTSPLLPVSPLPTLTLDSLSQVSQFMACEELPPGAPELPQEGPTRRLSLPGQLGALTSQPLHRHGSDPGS

In turn, `COc1ccc(S(=O)(=O)N2C[C@H](C(=O)N3CCCNCC3)c3ccccc32)c2ccccc12` gave a bioavailability in [1] of 23.5%. Moreover, the Papp A→B in data set [2] is less than 2.2 ×10⁻⁶ cm/s. Moreover, the microsomal CLint is 69 µL/min/mg in data set [3] and 105 µL/min/mg in data set [9]. In addition, the clearance in data set [4] amounted to 16.5 mL/min/kg. For the same compound, the CL in the data set with Hepatocyte [5] turned out to be 11 µL/min; in the data set on Hepatocyte [8] it was 7 µL/min. The Papp B→A in data set [6] is 4.7 ×10⁻⁶ cm/s. In addition, the half-life in data set [7] was 1.9 h. Besides, the fraction unbound was 0.006 in the data set filed under Homo sapiens and 0.029 in data set [10]. For the same compound, affinity in data set [11] was put at a Ki of 1260 nM. Also, the Vd in data set [12] came to 1.9 L/kg. `COc1ccc(S(=O)(=O)N2CC(C(=O)NCCCn3ccnc3)c3ccccc32)c2ccccc12` (racemic) gave a Ki in data set [13] of 79.4 nM. Same read-out and setting: the same measure for `CN1CCC(N(C)C(=O)C2CN(S(=O)(=O)c3cccc4c(Cl)cccc34)c3ccccc32)CC1` (racemic): 5.01 nM; for `CN1CCC(N(C)C(=O)C2CN(S(=O)(=O)c3cccc4ccccc34)c3ccccc32)CC1` (racemic): 31.6 nM. Same read-out and setting: the same measure for `COc1ccc(S(=O)(=O)N2CC(C(=O)NC3CC4CCC(C3)N4C)c3ccccc32)c2ccccc12` (racemic): 31.6 nM; for `CN1CCC(N(C)C(=O)C2CN(S(=O)(=O)c3cccc4nsnc34)c3ccccc32)CC1` (racemic): 126 nM; for `Cc1c(S(=O)(=O)N2CC(C(=O)N(C)C3CCN(C)CC3)c3ccccc32)sc2ccc(Cl)cc12` (racemic): 63.1 nM. The same measure, in the same setting: the result for `CN1CCC(N(C)C(=O)C2CN(S(=O)(=O)c3cccs3)c3ccccc32)CC1` (racemic) reads 316 nM. For `CN1CCC(N(C)C(=O)C2CN(S(=O)(=O)c3ccccc3)c3ccccc32)CC1` (racemic), in [13], affinity was put at a Ki of 316 nM. Turning to `COc1ccc(S(=O)(=O)N2CC(C(=O)N(C)C3CCN(C)CC3)c3ccccc32)c2ccccc12` (racemic), the Ki in data set [13] was 7.94 nM. In the case of `COc1ccc(S(=O)(=O)N2CC(C(=O)NCCCN3CCOCC3)c3ccccc32)c2ccccc12` (racemic), in data set [13], affinity was put at a Ki of 31.6 nM. On the same count and under the same terms, the result for `CN1CCC(N(C)C(=O)C2CN(S(=O)(=O)c3cccc(C(F)(F)F)c3)c3ccccc32)CC1` (racemic) reads 25.1 nM. On the same count and under the same terms, the result for `COc1ccc(S(=O)(=O)N2CC(C(=O)N(C)C3CCN(C)CC3)c3ccccc32)c(C)c1C` (racemic) reads 100 nM; that for `CN1CCC(N(C)C(=O)C2CN(S(=O)(=O)c3ccc(C(F)(F)F)cc3)c3ccccc32)CC1` (racemic), 25.1 nM. Still for that read-out and setting: the result for `COc1cc(C)c(S(=O)(=O)N2CC(C(=O)N(C)C3CCN(C)CC3)c3ccccc32)c(C)c1C` (racemic) reads 100 nM; that for `COc1ccc(S(=O)(=O)N2CC(C(=O)N3CCCNCC3)c3ccccc32)c2ccccc12` (racemic), 1.26 nM; that for `CCN(CC)CCNC(=O)C1CN(S(=O)(=O)c2ccc(OC)c3ccccc23)c2ccccc21` (racemic), 20 nM. `CCN(CC)CCCNC(=O)C1CN(S(=O)(=O)c2ccc(OC)c3ccccc23)c2ccccc21` (racemic) showed a Ki in [13] of 79.4 nM. Still for that read-out and setting: the same measure for `CN1CCC(N(C)C(=O)C2CN(S(=O)(=O)c3ccc(-c4ccccc4)cc3)c3ccccc32)CC1` (racemic): 126 nM; for `CN1CCC(N(C)C(=O)C2CN(S(=O)(=O)c3cccc(-c4ccccc4)c3)c3ccccc32)CC1` (racemic): 31.6 nM; for `COc1cccc(N2CCN(C(=O)C3CN(S(=O)(=O)c4ccc(OC)c5ccccc45)c4ccccc43)CC2)c1` (racemic): 63.1 nM. On the same count and under the same terms, the result for `CN1CCC(N(C)C(=O)C2CN(S(=O)(=O)c3ccc4ccccc4c3)c3ccccc32)CC1` (racemic) reads 25.1 nM. On the same count and under the same terms, the same measure for `CN1CCC(N(C)C(=O)C2CN(S(=O)(=O)c3ccc4c(c3)OCCO4)c3ccccc32)CC1` (racemic): 50.1 nM; for `Cc1cnc2c(S(=O)(=O)N3CC(C(=O)N(C)C4CCN(C)CC4)c4ccccc43)cccc2c1` (racemic): 316 nM; for `COc1ccc(S(=O)(=O)N2CC(C(=O)N3CC(N)C3)c3ccccc32)c2ccccc12` (racemic): 158 nM. Consider `COc1ccc(S(=O)(=O)N2CC(C(=O)N3CC(CN)C3)c3ccccc32)c2ccccc12` (racemic), for which the affinity in data set [13], expressed as Ki, was 79.4 nM. This Ki lies about 2-fold lower than the previous one. Same read-out and setting: the same measure for `COc1ccc(S(=O)(=O)N2CC(C(=O)N3CCNCC3)c3ccccc32)c2ccccc12` (racemic): 7.94 nM. On to `COc1ccc(S(=O)(=O)N2CC(C(=O)NC3CCN(C)CC3)c3ccccc32)c2ccccc12` (racemic), for which the affinity in [13] corresponds to a Ki of 25.1 nM. Compound `COc1ccc(S(=O)(=O)N2CC(C(=O)NC3CCN(Cc4ccccc4)CC3)c3ccccc32)c2ccccc12` (racemic) had a Ki in data set [13] of 50.1 nM.

As to `CN1CCC(N(C)C(=O)C2CN(S(=O)(=O)c3ccc(OC(F)(F)F)cc3)c3ccccc32)CC1` (racemic), the affinity in data set [13] corresponds to a Ki of 20 nM. Against the preceding compound, the Ki is about 2.5-fold lower.

For the origin of these results see ChEMBL document CHEMBL1155540, “The discovery and SAR of indoline-3-carboxamides--a new series of 5-HT6 antagonists” (Bioorg Med Chem Lett, 2010).
